# High-throughput results deposited in PubChem by several laboratories.
# Shown are actives, neighbours in structure and some others; about 8.9% of the full set was active somewhere.
# bCat nuc transl: beta-catenin nuclear translocation modulation; HeLa beta-catenin nuclear translocation, immunofluorescence imaging; nuclear translocation activity, % at 5 µM; hit rate 0.3% among 190,000; AID 1665;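 active = nuclear translocation activity above 50% at 5 µM, with a well cell count of 50 or more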;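 note: per-cell ratio of nuclear to cytoplasmic median beta-catenin stain intensity; plate controls were DMSO negative control for no effect and GSK-3 inhibitor IX positive control for full effect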
#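 test system = HeLa cells, endogenous beta-catenin | dosing = single 5 µM dose plus 0.02–20 µM confirmation series | times = compound treatment 24 h, 37°C, 5% CO2 | technique = beta-catenin immunofluorescence imaging with DAPI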
# Lmaj promast: inhibitors of Leishmania major promastigote growth; Leishmania major promastigotes, resazurin fluorescence viability; hit rate 9% among 200,000; inhibition, % at 10 µM; in the data active = inhibition above about 50%;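 note: promastigotes grown with compound for 44 hours at 28 °C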
# MT stabilizer: stabilizes microtubules in HeLa cells; HeLa tubulin immunostaining HCS, 24 h; share of cells brighter than vehicle mean+2SD; % tubulin-high responders, % at 10 µM; hit rate 0.83% among 200,000;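 active = plate Z-score above 3 for both tubulin-high and condensed-nucleus cell shares, with cell loss under 80%, at 10 µM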;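 note: anti alpha tubulin signal scored within the nucleus-defined area of each cell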
# HSV augment: HSV replication enhancement | maximum fold increase | HSV replication augmentation in cells, fold increase | hit rate 0.005% among 220,000; in the data active = maximum fold increase above about 1.5; tested in PC3 cells
# Dynein cargo inh: dynein cargo transport inhibition | 3617.4 mouse cells, GR-EGFP nuclear translocation imaging; test concentration mostly 20 µM; stimulated with dexamethasone, 1 µM; hits give low values | z-score, hits read low | hit rate 0.47% among 220,000 | AID 1381;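 active = plate z-score of nuclear minus cytoplasmic receptor signal below a set negative limit, without overly bright fluorescence or cell loss, cut at about -3.5 in these data, passing the limit was not always enough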;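 note: z-score of nuclear minus cytoplasmic ring GR-EGFP intensity difference per well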
#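 medium = tetracycline-free induction medium containing charcoal-stripped FBS | probe or stimulus = dexamethasone, 1.0 µM final | timing = 48 h induction, then 1 h compound, then 30 min agonist, 37 °C | detection = automated 10x imaging of fixed Hoechst-stained cells | read-out basis = nuclear versus cytoplasmic GR-EGFP signal, averaged per well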
# Active calls of the source: *; i = inactive; / = no result shown.
SMILES,bCat nuc transl,Lmaj promast,MT stabilizer,HSV augment,Dynein cargo inh
COc1cc(OC)cc(C(=O)/C=C2\Sc3ccccc3N2C)c1,-2,3,1,i,0.78
CSc1nnc(C(C)(C)C)c(=O)n1/N=C/c1ccc(C(C)C)cc1,0,/,/,i,-0.072
O=C(Nc1ccc(Cl)cn1)C1CCCN1S(=O)(=O)c1ccc(Cl)cc1 (stereo unspecified),-6,53*,3,/,-0.67
CCN1C(=O)c2cccc3c(NC(=O)c4ccccc4)ccc1c23,-2,91*,3,i,-0.78
CN1C(=O)N(CN2CCCCC2)C2C1N(C)C(=O)N2CN1CCCCC1 (stereo unspecified),2,-5,2,i,0.56
O=C(NC1CCN(Cc2ccccc2)CC1)c1ccc(S(=O)(=O)NCc2ccco2)cc1,2,78*,3,i,1.6
CCN(c1cccc(C)c1)S(=O)(=O)c1ccc2c(c1)CCN2C(C)=O,2,94*,4,i,-0.88
CCn1c(NC(=O)c2ccc(COc3ccc(C)cc3[N+](=O)[O-])o2)nc2ccccc21,/,3,2,i,0.064
Cc1ccc[n+](CC(=O)N2CCCc3ccccc32)c1,-2,-9,2,i,0.15
Cc1cc(C)cc(C(=O)OCC(=O)Nc2cccc(S(=O)(=O)NC3=NCCCCC3)c2)c1,-2,52*,4,i,-0.77
COc1ccc(OC)c(S(=O)(=O)Nc2cnc3ccccc3c2)c1,/,1,2,i,0.19
Cc1cc(/C=N/NC(=O)c2cccc(F)c2)c(C)n1-c1ccccc1,9,-5,16*,i,-1.2
O=C(C1CCC(CNc2c(N3CCCC3)c(=O)c2=O)CC1)N1CCc2ccccc21 (stereo unspecified),0,/,/,i,-0.12
CC(=O)c1ccc(OCC(O)CN2C(C)CCCC2C)cc1 (stereo unspecified),-1,72*,2,i,0.075
O=C(CCCCn1c(=O)c2ccccc2n(CC(=O)NC2CCCC2)c1=O)NCc1ccco1,0,-2,3,i,-0.27
CCc1ccc(NC(=S)N2CCCCCCC2)cc1,-2,56*,5,/,1.4
Cc1ccc(NC(=O)c2ccc(NCCN)c([N+](=O)[O-])c2)cc1Cl,5,100*,3,i,-0.84
CCn1c2ccccc2c2cc(NC(=O)c3cccc(OC)c3)ccc21,-1,14,31*,i,-0.29
Cc1ccc(-c2n[nH]c(=S)n2/N=C/c2cccn2C)cc1,0,4,2,/,-0.1
COC(=O)C(Sc1nc(C)cc(C)c1C#N)c1ccccc1 (stereo unspecified),1,98*,2,i,-0.42
COc1cccc(CC2(CO)CCN(Cc3cn(C)nc3C)CC2)c1,3,75*,4,i,0.74
COc1ccc2c(c1)C(=O)[C@H](O)[C@@H](c1ccc(OC)c(Br)c1)O2,/,99*,3,i,0.7
CNC(=O)COc1cccc(C(=O)NCc2ccccc2)c1,-3,-4,4,i,1.9
COc1cc(S(=O)(=O)N2CCOCC2)ccc1NC(=O)c1cc2c(s1)CCC2,0,26,3,i,-0.057
c1ccc2c(c1)oc1c(NCCCn3ccnc3)ncnc12,0,94*,2,i,3.4
SMILES,bCat nuc transl,Lmaj promast,MT stabilizer,HSV augment,Dynein cargo inh
CN1CCC(N(C)C(=O)Cc2ccccc2[N+](=O)[O-])CC1,1,-4,3,i,-0.23
CC(C)(C)C(=O)Nc1cccc2[nH]ncc12,0,-1,2,i,0.21
COc1cccc(C(=O)N2CCN(C3CCC(c4ccccc4)CC3)CC2)c1OC (stereo unspecified),0,100*,5,i,0.3
COc1ccc(NCC(=O)Nc2ccccc2C#N)cc1Cl,-5,87*,1,i,0.24
COc1cc([N+](=O)[O-])ccc1N,-1,-10,5,i,0.35
CCC(=O)c1ccc(OCC(O)CNCc2ccc(F)cc2)cc1 (stereo unspecified),-1,80*,6,i,0.82
Cc1cccc(NC(=O)c2cc(NC(=O)c3ccco3)ccc2Cl)n1,-1,85*,2,i,-0.72
CCN(CC)S(=O)(=O)c1ccc(OC)c(NC(=O)CSc2cc(Cl)ccc2Cl)c1,-1,98*,2,i,-0.21
COc1ccc(-c2cc(=O)c3ccccc3o2)cc1,1,/,/,i,-0.86
Cc1ccc(C(=O)N2CC(C)SC2=Nc2cccc(S(=O)(=O)N(C)C)c2)cc1 (stereo unspecified),-1,95*,6,i,-0.6
CCOC(=O)C(C)/C(C)=N/NC(N)=S (stereo unspecified),/,61*,1,i,-0.6
Cc1cccc(N(CC(=O)NCc2ccco2)C(=O)CCC(=O)Nc2ccccn2)c1,-6,16,4,i,-0.43
Cc1n[nH]c(C)c1S(=O)(=O)N(CC(=O)Nc1ccc2c(c1)OCCO2)c1ccc(C(C)C)cc1,1,56*,2,i,1.8
COc1ccc(Nc2nnc(SCc3cn4c(C)cccc4n3)s2)cc1,10,-2,19*,i,0.5
Cc1ccsc1CN1CC(=O)N(c2c(C)cccc2C)C1=S,/,53*,5,i,-0.65
COCCCN=C1NN=C(c2cc(C)n(Cc3ccco3)c2C)CS1,/,95*,14*,i,1.3
CN1/C(=C\C=N\NC(=O)c2ccccc2Br)C(C)(C)c2ccccc21,1,50*,4,i,0.86
Cc1ccc(NC(=O)Nc2ncccc2C)cc1,-1,0,2,i,-0.95
COc1ccc(N2CCN(Cc3nc4scc(-c5ccccc5)c4c(=O)[nH]3)CC2)cc1,/,62*,4,i,-0.12
CCCC[C@@H]1CNC(=S)N1CCCc1cc(OC)c(OC)c(OC)c1,0,0,6,i,-0.62
C/C(=C\c1ccccc1)C(=O)N1CCN(c2cccc(C(F)(F)F)c2)CC1,-1,55*,2,i,-0.37
COc1ccc2[nH]cc(C(=O)CN3CCN(C/C=C/c4ccccc4)CC3)c2c1,-1,98*,3,i,0.77
O=C(Cn1cncc1-c1ccc([N+](=O)[O-])cc1)Nc1ccccc1F,0,52*,2,i,1.2
FC(F)(F)c1cnc(NNC(=S)Nc2ccccc2Cl)c(Cl)c1,3,-6,5,i,0.066
COCC(=O)N(Cc1cc2cc(OC)ccc2[nH]c1=O)c1ccc(C)cc1,-6,-5,2,i,0.12
COCCNCC(O)CON=C1c2ccccc2-c2ccccc21 (stereo unspecified),-1,40,5,i,-1
COC(CNC(=O)C1CCCN1C(=O)OCc1ccccc1)OC (stereo unspecified),1,-3,4,i,-0.29
O=C(N/N=C/c1cccs1)c1cc(-c2ccc3ccccc3c2)n[nH]1,0,0,7,i,-0.27
O=C(NCc1cccnc1)c1ccc(NC(=O)c2ccco2)cc1,-2,1,4,i,2.7
CCCC(O)(CCC)C(=O)NN(C(=O)CCl)c1ccccc1,0,52*,4,i,-1.7
